Data set [1] concerns the target T1, Prostaglandin G/H synthase 1 (Ovis aries) (UniProt P05979).
T1 sequence (whole entry): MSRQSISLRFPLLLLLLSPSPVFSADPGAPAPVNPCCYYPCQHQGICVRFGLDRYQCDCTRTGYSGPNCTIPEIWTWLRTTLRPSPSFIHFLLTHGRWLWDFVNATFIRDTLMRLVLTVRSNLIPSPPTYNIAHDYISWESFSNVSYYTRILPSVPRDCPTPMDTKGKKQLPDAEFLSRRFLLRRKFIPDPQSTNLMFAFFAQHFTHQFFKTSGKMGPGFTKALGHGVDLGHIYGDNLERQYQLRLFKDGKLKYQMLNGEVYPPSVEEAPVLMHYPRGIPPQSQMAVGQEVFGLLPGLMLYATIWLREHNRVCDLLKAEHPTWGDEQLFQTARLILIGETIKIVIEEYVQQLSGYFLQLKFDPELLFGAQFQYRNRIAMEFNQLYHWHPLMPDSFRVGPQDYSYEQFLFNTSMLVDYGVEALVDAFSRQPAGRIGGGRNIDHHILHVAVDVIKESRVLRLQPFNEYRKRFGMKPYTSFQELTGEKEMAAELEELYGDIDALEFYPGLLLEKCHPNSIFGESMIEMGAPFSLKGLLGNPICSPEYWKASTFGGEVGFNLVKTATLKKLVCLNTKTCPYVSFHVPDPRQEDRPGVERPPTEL
Nature of the data set: Inhibition of ovine COX-1 assessed as inhibition of PGH2 production using arachidonic acid as substrate at 50 uM by TMPD oxidation based colorimetric assay. A digest of the protocol:
(§1)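 Ovine COX-1 and COX-2 tested with a commercial colorimetric COX inhibitor screening kit, run per the manufacturer's protocol. The kit reads the enzyme's peroxidase activity. Compounds screened as percent inhibition at a single 50 µM concentration.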

The target in data set [2] is T2, Prostaglandin G/H synthase 2 (Ovis aries) (UniProt P79208).
T2 sequence (whole entry): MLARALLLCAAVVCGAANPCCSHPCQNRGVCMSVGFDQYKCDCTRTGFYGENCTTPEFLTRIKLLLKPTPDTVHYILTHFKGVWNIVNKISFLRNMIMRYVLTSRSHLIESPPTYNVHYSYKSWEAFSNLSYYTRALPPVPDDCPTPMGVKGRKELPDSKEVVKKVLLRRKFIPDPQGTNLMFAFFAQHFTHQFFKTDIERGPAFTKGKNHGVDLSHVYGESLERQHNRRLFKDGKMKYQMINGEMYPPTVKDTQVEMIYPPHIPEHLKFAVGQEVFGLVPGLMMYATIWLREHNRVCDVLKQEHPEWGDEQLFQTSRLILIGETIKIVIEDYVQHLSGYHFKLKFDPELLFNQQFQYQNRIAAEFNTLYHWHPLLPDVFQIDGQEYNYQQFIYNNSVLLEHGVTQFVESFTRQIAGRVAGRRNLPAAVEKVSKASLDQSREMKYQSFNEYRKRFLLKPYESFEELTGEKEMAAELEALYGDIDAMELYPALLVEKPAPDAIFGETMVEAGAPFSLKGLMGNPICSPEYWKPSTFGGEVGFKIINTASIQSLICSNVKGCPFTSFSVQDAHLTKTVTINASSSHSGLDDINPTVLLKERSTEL
The experiment in a line: Inhibition of ovine COX-2 assessed as inhibition of PGH2 production using arachidonic acid as substrate at 50 uM by TMPD oxidation based colorimetric assay. In short, it runs like this: as §1

Data set [3] has as its system SK-OV-3. Nature of the data set: Antiproliferative activity against human SKOV3 cells assessed as cell growth inhibition after 48 hrs by MTT assay. It is filed as cell-based. As to conditions: sk-ov-3, 48 h. A digest of the protocol: (§2)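 MTT read-out of growth after 48 h. After the drug incubation, MTT was added at 0.5 mg/mL for 3 h at 37 °C. Supernatant was removed, formazan dissolved in DMSO, and absorbance read.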
In general terms: Tetrazolium assays rely on reduction of a dye to a coloured formazan, in cell work by metabolically active cells.

The test system of data set [4] is MCF7. The experiment in a line: Antiproliferative activity against human MCF7 cells assessed as cell growth inhibition after 48 hrs by MTT assay. It is filed as cell-based. The settings on record: mcf7, 48 h. In short, it runs like this:
as §2

Data set [5] deals with T3, Prostaglandin G/H synthase 2 (Homo sapiens, UniProt P35354).
T3 sequence (P35354 whole entry): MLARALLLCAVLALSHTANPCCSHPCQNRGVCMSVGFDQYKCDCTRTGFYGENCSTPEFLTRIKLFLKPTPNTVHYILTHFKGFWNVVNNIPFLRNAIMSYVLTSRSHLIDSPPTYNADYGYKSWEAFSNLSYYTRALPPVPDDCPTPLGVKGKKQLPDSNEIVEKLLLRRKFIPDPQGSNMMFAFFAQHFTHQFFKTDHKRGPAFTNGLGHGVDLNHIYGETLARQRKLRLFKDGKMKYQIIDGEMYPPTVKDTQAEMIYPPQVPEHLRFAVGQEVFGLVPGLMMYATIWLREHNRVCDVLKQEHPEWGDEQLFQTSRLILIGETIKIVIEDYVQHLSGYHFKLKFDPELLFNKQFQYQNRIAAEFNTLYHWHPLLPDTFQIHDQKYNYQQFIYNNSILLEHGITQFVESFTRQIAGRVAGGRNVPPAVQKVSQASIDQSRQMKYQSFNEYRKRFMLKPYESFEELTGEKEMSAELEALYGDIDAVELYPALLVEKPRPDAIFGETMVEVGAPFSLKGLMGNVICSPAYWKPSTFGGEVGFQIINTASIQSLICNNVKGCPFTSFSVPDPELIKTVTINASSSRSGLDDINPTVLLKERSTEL
The experiment in a line: Inhibition of LPS-induced COX2 in human whole blood assessed as reduction in […] levels by radioimmunoassay.

Data set [6] deals with T4, Prostaglandin G/H synthase 2 (Ovis aries, UniProt P79208).
T4 sequence (P79208 whole entry): T2 sequence (whole entry)
The experiment in a line: Inhibition of ovine COX-2 assessed as inhibition of PGH2 production using arachidonic acid as substrate by TMPD oxidation based colorimetric assay.

The structures appear in SMILES notation. Active and inactive are the calls of the source. No cut-off for these calls is given here. A value given as a limit tells only on which side of the number the result lay.

Broadly, the inhibition is the percentage by which the read-out fell short of the control. Broadly, the IC50 is the concentration at which inhibition is half-maximal.

For the compound `COC(=O)Cc1onc(-c2ccc(Cl)o2)c1-c1ccccc1`, the inhibition in data set [1] is 7%.

As to `Cc1c(-c2ccccc2)nnn1-c1ccc([N+](=O)[O-])cc1`, the inhibition entry in data set [1] and in data set [2] was “inactive” each time. For the compound `N#CCc1onc(-c2ccc(Cl)o2)c1-c1ccccc1`, in data set [1], the inhibition worked out at 11%. Consider `COc1ccc(-n2nnc(-c3ccc(Cl)o3)c2C)cc1`, for which, in data set [1], the inhibition was 45%. The inhibition result in data set [2] is “inactive”. On to `COc1ccc(-n2nnc(-c3ccc(SC)cc3)c2C)cc1`, for which the inhibition result in data set [1] and in data set [2] was “inactive” each time. Take `COc1ccc(-n2nnc(-c3ccc(N)cc3)c2C)cc1`: the inhibition in data set [1] was 100%. The Activity entry in data set [3] and in data set [4] was “Non-toxic” throughout. Besides, the inhibition entry in data set [2] is “inactive”.

With `Cc1c(-c2ccccc2)nnn1-c1ccc(N)cc1`, the inhibition in data set [1] is 56%. In addition, the Activity result in data set [3] and in data set [4] was “Non-toxic” throughout. The inhibition entry in data set [2] was “inactive”. For the compound `COc1ccc(-n2nnc(-c3ccc(S(C)(=O)=O)cc3)c2C)cc1`, the inhibition in data set [1] was 20%. Further, the inhibition result in data set [2] was “inactive”. For `Cc1c(-c2ccco2)nnn1-c1ccc([N+](=O)[O-])cc1`, the inhibition entry in data set [1] is “inactive”. The inhibition in data set [2] was 40%.

In the case of `Cc1c(-c2ccccc2)nnn1-c1ccc(S(C)(=O)=O)cc1`, the inhibition stood at 21% in data set [1] and 20% in data set [2]. As for `Cc1onc(-c2ccc(Cl)o2)c1-c1ccccc1`, the inhibition in data set [1] was found to be 89%. In data set [5], the IC50 is more than 100000 nM. Turning to `Cc1c(-c2ccccc2)nnn1-c1ccc(F)cc1`, the inhibition result in data set [1] and in data set [2] was “inactive” in each case.

For the compound `Cc1c(-c2ccccc2)nnn1-c1ccc(O)cc1`, the inhibition result in data set [1] is “inactive”. Also, the inhibition in data set [2] is 26%.

In the case of `COc1ccc(-n2nc(C(F)(F)F)cc2-c2ccco2)cc1`, the inhibition in data set [2] stood at 28%. As for `COc1ccc(-n2nnc(-c3ccco3)c2C)cc1`, the inhibition entry in data set [1] and in data set [2] was “inactive” each time.

With `COc1ccc(-n2nnc(-c3ccccc3)c2C)cc1`, the inhibition in data set [1] amounted to 26%; in data set [2], 35%.

For the compound `COc1ccc(-n2nnc(-c3ccc([N+](=O)[O-])cc3)c2C)cc1`, the inhibition in data set [1] is 20%. Moreover, the inhibition entry in data set [2] is “inactive”. For the compound `COc1ccc(-c2nnn(-c3ccc(S(C)(=O)=O)cc3)c2C)cc1`, the inhibition in data set [1] amounted to 55%. Moreover, the inhibition entry in data set [2] is “inactive”.

As for `COc1ccc(-c2nnn(-c3ccc(OC)cc3)c2C)cc1`, the inhibition in data set [1] worked out at 25%. In data set [2], the inhibition result is “inactive”. On the same counts, the results for `COc1ccc(-c2nnn(-c3ccc(SC)cc3)c2C)cc1` are “inactive” and “inactive”.

Turning to `Cc1c(-c2ccccc2)nnn1-c1ccc(Cl)cc1`, the inhibition result in data set [1] and in data set [2] was “inactive” each time. In the case of `Clc1ccc(-c2noc(CBr)c2-c2ccccc2)o1`, the inhibition in data set [1] came to 37%. Consider `COc1ccc(-c2noc(CC(=O)O)c2-c2ccc(OC)cc2)cc1` [MOFEZOLAC], for which the IC50 in data set [6] amounted to 440 nM. For the compound `CSc1ccc(-n2nnc(-c3ccccc3)c2C)cc1`, the inhibition result in data set [1] is “inactive”. Besides, in data set [2], the inhibition was 14%.

The values above are taken from ChEMBL document CHEMBL3425409, “General role of the amino and methylsulfamoyl groups in selective cyclooxygenase(COX)-1 inhibition by 1,4-diaryl-1,2,3-triazoles and validation of a predictive pharmacometric PLS model” (Eur J Med Chem, 2015).
